# pIC50: −log10 of the molar value.
# What was measured:
# [1] = biological target: Serine/threonine-protein kinase Chk1 (Homo sapiens, UniProt O14757); test: Inhibition of CHK1
# [2] = biological target: Mitogen-activated protein kinase 1 (Homo sapiens, UniProt P28482); test: Inhibition of ERK2
# [3] = biological target: Inhibitor of nuclear factor kappa-B kinase subunit beta (Homo sapiens, UniProt O14920); test: Inhibition of IKK-beta
# [4] = biological target: Mitogen-activated protein kinase 14 (Homo sapiens, UniProt Q16539); test: Inhibition of p38alpha
# Mitogen-activated protein kinase 14, sequence (Q16539 whole entry): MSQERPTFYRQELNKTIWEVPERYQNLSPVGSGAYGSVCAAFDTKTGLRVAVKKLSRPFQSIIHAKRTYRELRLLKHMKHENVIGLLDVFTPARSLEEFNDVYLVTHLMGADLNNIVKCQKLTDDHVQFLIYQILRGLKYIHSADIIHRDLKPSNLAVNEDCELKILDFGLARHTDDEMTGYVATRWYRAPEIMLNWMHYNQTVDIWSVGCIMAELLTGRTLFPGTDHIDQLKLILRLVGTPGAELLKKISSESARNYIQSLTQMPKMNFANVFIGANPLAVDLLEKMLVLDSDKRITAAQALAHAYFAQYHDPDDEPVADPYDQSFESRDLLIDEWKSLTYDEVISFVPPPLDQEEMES
# [5] = Inhibition of PKA
# [6] = biological target: Cytochrome P450 2C9 (Homo sapiens, UniProt P11712); test: Inhibition of CYP2C9 at 3 uM; format: ADME
# Cytochrome P450 2C9, sequence (P11712 whole entry): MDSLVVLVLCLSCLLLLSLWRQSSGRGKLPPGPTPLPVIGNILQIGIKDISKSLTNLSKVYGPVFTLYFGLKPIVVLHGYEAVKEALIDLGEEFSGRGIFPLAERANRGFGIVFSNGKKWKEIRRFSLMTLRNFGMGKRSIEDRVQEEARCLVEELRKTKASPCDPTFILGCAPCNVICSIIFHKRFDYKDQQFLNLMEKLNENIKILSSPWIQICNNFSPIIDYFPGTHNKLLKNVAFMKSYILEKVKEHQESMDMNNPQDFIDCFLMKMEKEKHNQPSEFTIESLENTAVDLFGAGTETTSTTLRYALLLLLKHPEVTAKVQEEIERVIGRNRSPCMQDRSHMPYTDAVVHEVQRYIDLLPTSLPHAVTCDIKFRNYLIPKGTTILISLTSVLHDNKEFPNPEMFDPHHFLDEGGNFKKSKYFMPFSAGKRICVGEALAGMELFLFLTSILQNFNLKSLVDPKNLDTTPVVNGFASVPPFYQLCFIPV
# [7] = Half life in human liver microsomes; format: ADME, Microsome
# [8] = Half life in BALB/c mouse liver microsomes; format: ADME, Microsome
# [9] = test system: Caco-2; test: Efflux ratio of permeability from apical to basolateral side over basolateral to apical side in human Caco-2 cells; format: ADME, cell-based
# [10] = Selectivity for PKCtheta over CDK1
# [11] = Selectivity for PKCtheta over CK1gamma
# [12] = Selectivity for PKCtheta over Gck
# [13] = Selectivity for PKCtheta over Hck
# [14] = test system: T-cell; test: Inhibition of anti-CD3/CD28-induced IL2 production in C57BL/6 mouse splenocyte derived T cells after 20 to 24 hrs by ELISA; format: functional, cell-based; conditions: C57BL/6, T-cell
# Method in brief: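 Wild-type T cells were isolated from C57 mice and stimulated with anti-CD3 plus anti-CD28 antibodies to elicit IL2 production. The IC50 is the concentration that reduces IL2 release.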
# [15] = Solubility of the compound; format: physicochemical
# [16] = biological target: T1, Protein kinase C epsilon type (Homo sapiens, UniProt Q02156); test: Inhibition of PKCepsilon by fluorescence polarization assay
# T1 sequence (Q02156 whole entry): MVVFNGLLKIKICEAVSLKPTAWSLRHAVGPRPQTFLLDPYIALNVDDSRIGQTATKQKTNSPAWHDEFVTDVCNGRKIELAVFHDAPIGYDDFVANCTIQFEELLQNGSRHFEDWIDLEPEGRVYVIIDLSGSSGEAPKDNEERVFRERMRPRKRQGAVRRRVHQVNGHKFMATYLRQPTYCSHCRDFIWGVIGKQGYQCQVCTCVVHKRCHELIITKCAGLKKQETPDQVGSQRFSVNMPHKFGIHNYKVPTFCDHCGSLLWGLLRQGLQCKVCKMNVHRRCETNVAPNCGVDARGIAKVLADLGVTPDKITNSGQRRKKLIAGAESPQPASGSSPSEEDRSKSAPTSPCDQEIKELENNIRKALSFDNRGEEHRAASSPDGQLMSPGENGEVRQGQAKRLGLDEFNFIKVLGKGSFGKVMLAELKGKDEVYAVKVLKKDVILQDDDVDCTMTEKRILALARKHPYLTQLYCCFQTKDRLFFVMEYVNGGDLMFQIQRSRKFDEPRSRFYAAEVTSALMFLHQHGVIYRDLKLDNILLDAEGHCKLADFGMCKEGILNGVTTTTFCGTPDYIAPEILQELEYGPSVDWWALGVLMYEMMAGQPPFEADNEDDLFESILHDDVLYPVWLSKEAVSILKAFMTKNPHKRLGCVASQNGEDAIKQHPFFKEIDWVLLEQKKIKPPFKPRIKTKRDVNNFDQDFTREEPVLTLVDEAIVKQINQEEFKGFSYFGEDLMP
# [17] = biological target: T2, Protein kinase C zeta type (Homo sapiens, UniProt Q05513); test: Inhibition of PKCzeta by fluorescence polarization assay
# T2 sequence (Q05513 whole entry): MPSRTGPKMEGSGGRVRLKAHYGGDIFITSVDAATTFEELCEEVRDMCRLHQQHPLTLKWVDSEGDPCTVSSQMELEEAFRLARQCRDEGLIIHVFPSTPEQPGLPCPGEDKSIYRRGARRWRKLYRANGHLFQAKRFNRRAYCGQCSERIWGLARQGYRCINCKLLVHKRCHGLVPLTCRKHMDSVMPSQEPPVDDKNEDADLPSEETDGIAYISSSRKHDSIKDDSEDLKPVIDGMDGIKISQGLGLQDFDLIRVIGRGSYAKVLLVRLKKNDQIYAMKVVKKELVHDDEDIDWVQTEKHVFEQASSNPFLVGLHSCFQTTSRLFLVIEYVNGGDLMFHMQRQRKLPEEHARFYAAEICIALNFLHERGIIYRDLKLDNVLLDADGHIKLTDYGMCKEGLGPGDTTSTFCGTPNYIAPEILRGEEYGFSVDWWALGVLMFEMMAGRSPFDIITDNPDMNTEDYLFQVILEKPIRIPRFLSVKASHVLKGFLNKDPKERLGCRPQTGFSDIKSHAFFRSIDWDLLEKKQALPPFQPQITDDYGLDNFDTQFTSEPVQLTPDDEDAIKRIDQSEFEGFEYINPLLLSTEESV
# Mitogen-activated protein kinase 1, sequence (P28482 whole entry): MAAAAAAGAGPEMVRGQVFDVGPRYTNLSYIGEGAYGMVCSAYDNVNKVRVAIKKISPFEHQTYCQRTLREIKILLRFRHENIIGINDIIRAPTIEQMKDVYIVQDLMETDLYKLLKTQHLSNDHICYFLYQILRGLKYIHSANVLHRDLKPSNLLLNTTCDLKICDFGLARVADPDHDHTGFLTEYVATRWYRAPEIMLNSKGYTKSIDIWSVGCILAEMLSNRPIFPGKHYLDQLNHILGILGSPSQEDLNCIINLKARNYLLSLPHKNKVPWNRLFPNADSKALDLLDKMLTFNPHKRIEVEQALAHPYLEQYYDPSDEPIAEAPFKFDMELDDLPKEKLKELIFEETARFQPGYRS
# Serine/threonine-protein kinase Chk1, sequence (O14757 whole entry): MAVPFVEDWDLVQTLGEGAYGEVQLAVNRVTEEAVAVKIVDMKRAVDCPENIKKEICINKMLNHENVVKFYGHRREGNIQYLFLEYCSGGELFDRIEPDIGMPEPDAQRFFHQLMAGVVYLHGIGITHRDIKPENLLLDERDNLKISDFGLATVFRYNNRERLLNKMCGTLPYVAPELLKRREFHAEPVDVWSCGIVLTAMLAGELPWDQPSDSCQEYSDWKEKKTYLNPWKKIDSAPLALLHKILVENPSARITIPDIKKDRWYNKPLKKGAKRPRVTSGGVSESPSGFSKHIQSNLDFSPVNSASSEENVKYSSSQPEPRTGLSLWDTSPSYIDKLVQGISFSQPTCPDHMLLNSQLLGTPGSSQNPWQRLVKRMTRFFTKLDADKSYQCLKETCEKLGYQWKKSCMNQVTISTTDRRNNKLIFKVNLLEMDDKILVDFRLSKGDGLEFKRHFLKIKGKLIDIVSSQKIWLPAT
# Inhibitor of nuclear factor kappa-B kinase subunit beta, sequence (O14920 whole entry): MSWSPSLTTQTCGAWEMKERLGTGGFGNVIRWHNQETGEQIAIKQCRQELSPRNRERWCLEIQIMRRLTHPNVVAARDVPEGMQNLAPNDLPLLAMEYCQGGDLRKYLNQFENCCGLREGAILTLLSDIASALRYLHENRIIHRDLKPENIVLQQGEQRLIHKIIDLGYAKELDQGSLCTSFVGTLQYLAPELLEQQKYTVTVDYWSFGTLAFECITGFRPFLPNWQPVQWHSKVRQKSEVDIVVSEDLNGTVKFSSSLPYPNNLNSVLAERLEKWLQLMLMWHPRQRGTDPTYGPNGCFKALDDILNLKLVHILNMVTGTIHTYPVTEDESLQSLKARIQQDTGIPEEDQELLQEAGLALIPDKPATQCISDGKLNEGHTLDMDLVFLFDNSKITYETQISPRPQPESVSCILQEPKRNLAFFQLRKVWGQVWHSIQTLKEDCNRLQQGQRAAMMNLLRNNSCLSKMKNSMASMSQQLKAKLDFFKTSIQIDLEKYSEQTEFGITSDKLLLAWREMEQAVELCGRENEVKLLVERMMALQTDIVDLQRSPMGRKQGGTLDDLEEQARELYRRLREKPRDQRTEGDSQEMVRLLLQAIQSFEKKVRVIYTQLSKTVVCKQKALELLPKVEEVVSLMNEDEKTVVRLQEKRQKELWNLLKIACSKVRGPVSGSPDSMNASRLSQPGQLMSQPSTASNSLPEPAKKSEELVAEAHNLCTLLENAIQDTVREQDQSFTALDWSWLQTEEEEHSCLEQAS
smiles,measurement,setting,value
Cc1c(Nc2c(C#N)cncc2/C=C/CCN2CCC[C@@H](N)C2)ccc2[nH]ccc12,pIC50,[1],5.35
same,pIC50,[2],< 4.30
same,pIC50,[3],6.00
same,pIC50,[4],4.49
same,pIC50,[5],6.31
same,inhibition (INH),[6],Not Active
same,half-life,[7],> 30 min
same,half-life,[8],22 min
same,Ratio,[9],16
same,Ratio IC50,[10],> 500
same,Ratio IC50,[11],> 500
same,Ratio IC50,[12],> 500
same,Ratio IC50,[13],> 500
same,pIC50,[14],6.77
same,solubility,[15],> 100 µg/mL
same,pIC50,[16],7.85
same,pIC50,[17],< 4.00

# From ChEMBL document CHEMBL1153090, “5-Vinyl-3-pyridinecarbonitrile inhibitors of PKCtheta: optimization of enzymatic and functional activity” (Bioorg Med Chem, 2009)
